In article PMC9206500 (Journal of medicinal chemistry, 2021):
Where two headings read alike, the source gives them in different places.

How the values were obtained:
[1] = test system: three human malignant melanoma cell lines and three breast cancer cell lines; experiment: MTS cell proliferation assay, average over the panel; assay type: cell-based; settings: for IC50: read-out: average IC50
[2] = target: purified porcine brain tubulin (Sus scrofa, UniProt P02554+Q2XVP4); experiment: Cell-free tubulin polymerization assay; assay type: biochemical; settings: 10 μM, tubulin 3 mg/mL, GTP 1 mM, 1 h
A375/TxR cells [3] = experiment: Annexin V-FITC/PI apoptosis detection; assay type: cell-based, human; settings: 10 nM, 24 h; untreated […]
[4] = Liver microsome stability assay, human; settings: for fold improvement of half-life in human liver microsomes: compared to parent compound CH-2-77
A375/TxR cells [5] = experiment: Cell cycle analysis by flow cytometry; assay type: cell-based, human; settings: 24 h; controls 10 nM, 60c 2.5, 5, 10 nM
A375/TxR xenograft [6] = experiment: Spontaneous metastasis in A375/TxR xenograft model; assay type: in vivo, NSG mice; settings: for mice that developed liver metastases: n = 6
In short: (§1)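 Hosts were NSG mice aged 5–6 weeks. At ~100 mm3 mice were randomized by weight and volume into four groups (3 male + 3 female each). Test compound vehicle was PEG300:Tween 80:saline 3:1:6. Dosing was IP three times weekly. The study ended when vehicle tumors neared ~1000 mm3.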

CYP3A = experiment: CYP inhibition, CYP3A; assay type: in vitro ADME, human; settings: at 10 μM, HLM
TA1535 = experiment: AMES fluctuation test, TA1535; parameters: species or system bacteria; settings: strain TA1535
[7] = Systemic toxicity in A375/TxR tumor-bearing mice; assay type: in vivo, NSG mice; settings: for histology of major organs (lung, liver, kidney, heart, spleen), H&E: paclitaxel 10 mg/kg, 60c 10 or 20 mg/kg IP
In short: as §1

CYP2C9 = CYP2C9 (Homo sapiens, UniProt P11712); experiment: CYP inhibition, CYP2C9; assay type: in vitro ADME; settings: at 10 μM, HLM, diclofenac substrate
CYP2B6 = CYP2B6 (Homo sapiens, UniProt P20813); experiment: CYP inhibition, CYP2B6; assay type: in vitro ADME; settings: at 10 μM, HLM, bupropion substrate
TA98 = experiment: AMES fluctuation test, TA98; parameters: species or system bacteria; settings: strain TA98
CYP2D6 = CYP2D6 (Homo sapiens, UniProt P10635); experiment: CYP inhibition, CYP2D6; assay type: in vitro ADME; settings: at 10 μM, HLM, dextromethorphan substrate
TA1537 = experiment: AMES fluctuation test, TA1537; parameters: species or system bacteria; settings: strain TA1537
CYP2C19 = CYP2C19 (Homo sapiens, UniProt P33261); experiment: CYP inhibition, CYP2C19; assay type: in vitro ADME; settings: at 10 μM, HLM, omeprazole substrate
A375/TxR xenograft [8] = experiment: A375/TxR xenograft antitumor efficacy; assay type: in vivo, NSG mice; settings: for average tumor weight: vehicle 2.0 g; for tumor necrosis (H&E of excised tumors): 60c 10 and 20 mg/kg, paclitaxel 10 mg/kg
In short: as §1

CYP1A = CYP1A (Homo sapiens, UniProt P05177); experiment: CYP inhibition, CYP1A; assay type: in vitro ADME; settings: at 10 μM, HLM, phenacetin substrate
A100 = experiment: AMES fluctuation test, A100; parameters: species or system bacteria; settings: strain A100
SKBR3 = experiment: MTS cell proliferation assay, SKBR3; assay type: cell-based, human; settings: read-out: IC50 ± SEM, SKBR3, breast cancer cell line, 72 h, n = 4
MDA-MB-453 = experiment: MTS cell proliferation assay, MDA-MB-453; assay type: cell-based, human; settings: read-out: IC50 ± SEM, MDA-MB-453, breast cancer cell line, 72 h, n = 4
RPMI7951 = experiment: MTS cell proliferation assay, RPMI7951; assay type: cell-based, human; settings: read-out: IC50 ± SEM, RPMI7951, melanoma cell line, 72 h, n = 4
M14 = experiment: MTS cell proliferation assay, M14; assay type: cell-based, human; settings: read-out: IC50 ± SEM, M14, melanoma cell line, 72 h, n = 4
MDA-MB-231 = experiment: MTS cell proliferation assay, MDA-MB-231; assay type: cell-based, human; settings: read-out: IC50 ± SEM, MDA-MB-231, breast cancer cell line, 72 h, n = 4
A375 = experiment: MTS cell proliferation assay, A375; assay type: cell-based, human; settings: read-out: IC50 ± SEM, A375, melanoma cell line, 72 h, n = 4
[9] = Liver microsome stability assay, mouse; settings: 0.5 mg/mL protein, 10 μM compound, NADPH

purified porcine brain tubulin, sequence (Q2XVP4 whole entry): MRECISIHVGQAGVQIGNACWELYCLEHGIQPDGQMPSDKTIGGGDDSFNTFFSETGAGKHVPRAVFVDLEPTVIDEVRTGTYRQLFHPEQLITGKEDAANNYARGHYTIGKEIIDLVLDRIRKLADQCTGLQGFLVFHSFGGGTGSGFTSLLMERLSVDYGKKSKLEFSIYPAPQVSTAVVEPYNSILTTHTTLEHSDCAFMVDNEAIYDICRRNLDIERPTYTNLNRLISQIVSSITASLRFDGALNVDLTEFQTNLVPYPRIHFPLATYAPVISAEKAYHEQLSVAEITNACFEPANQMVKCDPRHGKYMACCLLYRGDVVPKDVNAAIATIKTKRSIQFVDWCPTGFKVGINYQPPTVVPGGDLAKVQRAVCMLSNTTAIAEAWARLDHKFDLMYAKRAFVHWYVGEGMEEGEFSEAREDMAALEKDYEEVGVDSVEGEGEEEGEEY
purified porcine brain tubulin, sequence (P02554 whole entry): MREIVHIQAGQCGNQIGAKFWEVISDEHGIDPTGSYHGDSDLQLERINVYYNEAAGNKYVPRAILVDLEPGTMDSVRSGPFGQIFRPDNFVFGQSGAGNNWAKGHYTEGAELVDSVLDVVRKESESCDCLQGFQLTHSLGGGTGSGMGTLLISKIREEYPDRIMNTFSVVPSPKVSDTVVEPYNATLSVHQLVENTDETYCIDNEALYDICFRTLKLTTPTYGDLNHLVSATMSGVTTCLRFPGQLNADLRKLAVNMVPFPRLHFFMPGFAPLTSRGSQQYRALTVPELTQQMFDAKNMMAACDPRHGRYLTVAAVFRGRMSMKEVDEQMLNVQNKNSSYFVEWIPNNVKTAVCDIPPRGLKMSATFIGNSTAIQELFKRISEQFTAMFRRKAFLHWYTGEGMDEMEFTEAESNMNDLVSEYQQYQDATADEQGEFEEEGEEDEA
CYP2D6, sequence (P10635 whole entry): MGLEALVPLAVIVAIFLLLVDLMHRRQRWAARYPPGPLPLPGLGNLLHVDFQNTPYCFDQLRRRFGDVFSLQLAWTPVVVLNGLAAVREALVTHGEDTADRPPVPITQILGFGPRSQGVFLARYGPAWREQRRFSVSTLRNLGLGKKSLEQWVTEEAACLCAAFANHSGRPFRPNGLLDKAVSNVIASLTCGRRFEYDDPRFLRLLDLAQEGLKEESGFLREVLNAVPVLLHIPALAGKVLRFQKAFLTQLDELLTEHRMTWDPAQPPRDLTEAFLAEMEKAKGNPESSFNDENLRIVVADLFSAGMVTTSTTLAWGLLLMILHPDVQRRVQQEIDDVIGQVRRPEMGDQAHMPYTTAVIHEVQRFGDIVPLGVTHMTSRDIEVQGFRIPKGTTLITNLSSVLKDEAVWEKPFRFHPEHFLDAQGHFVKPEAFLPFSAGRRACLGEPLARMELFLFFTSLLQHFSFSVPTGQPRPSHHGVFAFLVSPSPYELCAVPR
CYP2C9, sequence (P11712 whole entry): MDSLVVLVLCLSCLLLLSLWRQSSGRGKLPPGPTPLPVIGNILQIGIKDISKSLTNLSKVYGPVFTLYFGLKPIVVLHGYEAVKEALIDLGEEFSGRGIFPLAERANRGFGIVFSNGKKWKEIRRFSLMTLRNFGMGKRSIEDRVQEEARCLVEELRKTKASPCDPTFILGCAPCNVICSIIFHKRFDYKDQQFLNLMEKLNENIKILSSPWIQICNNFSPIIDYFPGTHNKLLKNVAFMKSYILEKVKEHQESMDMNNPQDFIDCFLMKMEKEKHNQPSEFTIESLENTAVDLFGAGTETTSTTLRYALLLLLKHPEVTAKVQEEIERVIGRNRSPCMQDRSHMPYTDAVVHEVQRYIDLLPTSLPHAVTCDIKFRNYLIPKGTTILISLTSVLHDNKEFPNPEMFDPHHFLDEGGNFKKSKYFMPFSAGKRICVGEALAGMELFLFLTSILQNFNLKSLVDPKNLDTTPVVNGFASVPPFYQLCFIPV
CYP2B6, sequence (P20813 whole entry): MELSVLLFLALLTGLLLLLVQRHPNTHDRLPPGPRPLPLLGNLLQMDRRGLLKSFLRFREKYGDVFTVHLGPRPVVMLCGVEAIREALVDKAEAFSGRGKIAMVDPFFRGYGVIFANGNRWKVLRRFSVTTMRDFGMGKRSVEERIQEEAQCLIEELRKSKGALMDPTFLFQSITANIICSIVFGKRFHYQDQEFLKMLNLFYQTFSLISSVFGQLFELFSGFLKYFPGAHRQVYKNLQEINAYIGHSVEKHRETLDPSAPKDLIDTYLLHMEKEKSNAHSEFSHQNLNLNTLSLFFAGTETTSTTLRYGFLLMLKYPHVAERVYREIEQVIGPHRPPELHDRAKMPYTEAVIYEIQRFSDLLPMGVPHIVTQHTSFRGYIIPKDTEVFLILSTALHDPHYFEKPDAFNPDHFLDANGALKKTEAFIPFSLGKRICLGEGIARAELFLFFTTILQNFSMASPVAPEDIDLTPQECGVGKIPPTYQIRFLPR
CYP1A, sequence (P05177 whole entry): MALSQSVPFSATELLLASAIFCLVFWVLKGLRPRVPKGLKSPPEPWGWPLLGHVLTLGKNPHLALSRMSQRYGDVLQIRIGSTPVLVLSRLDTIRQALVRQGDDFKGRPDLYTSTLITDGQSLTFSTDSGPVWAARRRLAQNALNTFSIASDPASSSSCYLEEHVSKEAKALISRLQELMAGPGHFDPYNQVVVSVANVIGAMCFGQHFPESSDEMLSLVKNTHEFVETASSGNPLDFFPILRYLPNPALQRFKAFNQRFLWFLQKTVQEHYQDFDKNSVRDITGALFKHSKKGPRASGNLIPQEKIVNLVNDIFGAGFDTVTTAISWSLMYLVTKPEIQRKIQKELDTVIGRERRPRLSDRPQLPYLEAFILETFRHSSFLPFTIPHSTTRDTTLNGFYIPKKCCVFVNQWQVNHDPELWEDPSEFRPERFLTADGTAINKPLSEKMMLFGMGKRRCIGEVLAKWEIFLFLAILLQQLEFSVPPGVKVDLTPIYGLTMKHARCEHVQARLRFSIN
CYP2C19, sequence (P33261 whole entry): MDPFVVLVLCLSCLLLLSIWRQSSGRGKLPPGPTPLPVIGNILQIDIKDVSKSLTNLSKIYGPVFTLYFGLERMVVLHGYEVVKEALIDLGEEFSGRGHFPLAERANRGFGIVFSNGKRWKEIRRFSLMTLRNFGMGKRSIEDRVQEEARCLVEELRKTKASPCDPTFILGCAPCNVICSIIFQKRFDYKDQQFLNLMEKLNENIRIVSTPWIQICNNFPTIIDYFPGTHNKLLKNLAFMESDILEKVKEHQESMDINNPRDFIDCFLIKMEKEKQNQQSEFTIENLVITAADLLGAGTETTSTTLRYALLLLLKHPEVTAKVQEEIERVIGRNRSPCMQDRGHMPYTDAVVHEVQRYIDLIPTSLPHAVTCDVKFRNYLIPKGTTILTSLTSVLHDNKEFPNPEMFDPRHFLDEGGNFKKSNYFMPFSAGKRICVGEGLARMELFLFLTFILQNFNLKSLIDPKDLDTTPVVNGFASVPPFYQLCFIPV

## COc1cc(C(=O)c2cccc(-c3ccc(C)cc3)n2)cc(OC)c1OC [CH-2–1, (6-(p-Tolyl)pyridin-2-yl)(3,4,5-trimethoxyphenyl)methanone, reference compound]
[1]; Homo sapiens
  IC50: 3.7 nM

## COc1cc(C(=O)c2cccc(-c3ccc(C)c(O)c3)n2)cc(OC)c1OC [CH-2–77]
[2]
  effect on tubulin polymerization: interfered with tubulin polymerization
[1]; Homo sapiens
  IC50: 2.5 nM
A375/TxR cells [3]
  apoptotic cells: 51.1%

## COc1cc(C(=O)c2cccc(-c3ccc(N(C)C)cc3)n2)cc(OC)c1OC [Compound 4c, (6-(4-(Dimethylamino)phenyl)pyridin-2-yl) (3,4,5-trimethoxyphenyl)methanone]
[1]; Homo sapiens
  IC50: 48.7 nM
[1]; compared to CH-2–1, average IC50
  fold reduction in antiproliferative activity: 13 fold

## COc1cc(C(=O)c2cccc(-c3ccc(C)cc3)n2)cc2c1OCCO2 [Compound 10, (8-Methoxy-2,3-dihydrobenzo[b][1,4]dioxin-6-yl)(6-(p-tolyl)-pyridin-2-yl)methanone]
[1]; Homo sapiens
  IC50: 3.8 nM

## CCc1c(OC)cc(C(=O)c2cccc(-c3ccc(C)c(O)c3)n2)cc1OC [Compound 13, (4-Ethyl-3,5-dimethoxyphenyl)(6-(3-hydroxy-4-methylphenyl)-pyridin-2-yl)methanone]
[1]; Homo sapiens
  IC50: 18.3 nM

## COc1cc(-c2n[nH]c3ccc(-c4ccc(C)c(O)c4)nc23)cc(OC)c1OC [Compound 22, 2-Methyl-5-(3-(3,4,5-trimethoxyphenyl)-1H-pyrazolo[4,3-b]-pyridin-5-yl)phenol]
[4]
  fold improvement of half-life in human liver microsomes: 19 fold
[1]; Homo sapiens
  IC50: 34.1 nM

## COc1cc(C(=O)c2nc(-c3ccc(C)c(O)c3)[nH]c2Br)cc(OC)c1OC [Compound 29, (5-Bromo-2-(3-hydroxy-4-methylphenyl)-1H-imidazol-4-yl)-(3,4,5-trimethoxyphenyl)methanone]
[1]; Homo sapiens
  IC50: 80.5 nM

## COc1cc(C(=O)c2cncc(-c3ccc(C)cc3)n2)cc(OC)c1OC [Compound 35, (6-(p-Tolyl)pyrazin-2-yl)(3,4,5-trimethoxyphenyl)methanone]
[1]; Homo sapiens
  IC50: 4.2 nM

## COc1cc(C(=O)c2cncc(-c3ccc(C)c(O)c3)n2)cc(OC)c1OC [Compound 40a, (6-(3-Hydroxy-4-methylphenyl)pyrazin-2-yl)(3,4,5-trimethoxyphenyl)methanone]
[1]; Homo sapiens
  IC50: 9.2 nM

## COc1cc(C(=O)c2cncc(-c3cccc4[nH]ncc34)n2)cc(OC)c1OC [Compound 40c, (6-(1H-Indazol-4-yl)pyrazin-2-yl)(3,4,5-trimethoxyphenyl)-methanone]
[1]; Homo sapiens
  IC50: 33.7 nM

## COc1cc(C(=O)c2ccnc(-c3ccc(C)c(O)c3)n2)cc(OC)c1OC [Compound 46a, (2-(3-Hydroxy-4-methylphenyl)pyrimidin-4-yl)(3,4,5-trimethoxyphenyl)methanone]
[1]; Homo sapiens
  IC50: 8.2 nM

## COc1cc(C(=O)c2ccnc(-c3c[nH]c4ccccc34)n2)cc(OC)c1OC [Compound 46b, (2-(1H-Indol-3-yl)pyrimidin-4-yl)(3,4,5-trimethoxyphenyl)-methanone]
[1]; Homo sapiens
  IC50: 26.3 nM

## COc1cc(C(=O)c2cc(C)cc(-c3ccc(C)cc3)n2)cc(OC)c1OC [Compound 50a, (4-Methyl-6-(p-tolyl)pyridin-2-yl)(3,4,5-trimethoxyphenyl)-methanone]
[4]
  fold improvement of half-life in human liver microsomes: 3 fold
[1]; Homo sapiens
  IC50: 7.7 nM

## COc1cc(C(=O)c2cc(OC)c(OC)c(OC)c2)nc(-c2ccc(C)cc2)c1 [Compound 54a, (4-Methoxy-6-(p-tolyl)pyridin-2-yl)(3,4,5-trimethoxyphenyl)-methanone]
[4]
  fold improvement of half-life in human liver microsomes: 3 fold

## COc1cc(C(=O)c2cc(OC)c(OC)c(OC)c2)nc(-c2ccc(C)c(O)c2)c1 [Compound 55b, (6-(3-Hydroxy-4-methylphenyl)-4-methoxypyridin-2-yl)(3,4,5-trimethoxyphenyl)methanone]
[4]
  fold improvement of half-life in human liver microsomes: 3 fold

## COc1cc(C(=O)c2nc(-c3ccc(C)c(O)c3)ccc2F)cc(OC)c1OC [Compound 60c, (3-Fluoro-6-(3-hydroxy-4-methylphenyl)pyridin-2-yl)(3,4,5-trimethoxyphenyl)methanone]
[2]
  effect on tubulin polymerization: strongly inhibited microtubule polymerization
A375/TxR cells [5]
  effect on cell cycle distribution: dose-dependent accumulation of cells in the G2/M phase
A375/TxR xenograft [6]; 20 mg/kg IP
  mice that developed liver metastases: none
A375/TxR xenograft [6]; 10 and 20 mg/kg IP
  lung metastasis (H&E): lung nodules were markedly sparse and of reduced size
CYP3A; midazolam substrate
  CYP3A inhibition: CYP3A (HLM, midazolam substrate): 34.7%
CYP3A; testosterone substrate
  CYP3A inhibition: CYP3A (HLM, testosterone substrate): 51.8%
TA1535
  AMES fluctuation test: TA1535: no mutation
[7]; 10 or 20 mg/kg IP, 3 times/week, 18 days
  body weight during therapy: without weight loss
[7]
  histology of major organs (lung, liver, kidney, heart, spleen), H&E: no apparent pathological changes in the major organs
CYP2C9
  CYP2C9 inhibition: CYP2C9 (HLM, diclofenac substrate): 54.7%
CYP2B6
  CYP2B6 inhibition: CYP2B6 (HLM, bupropion substrate): 12%
TA98
  AMES fluctuation test: TA98: no mutation
CYP2D6
  CYP2D6 inhibition: CYP2D6 (HLM, dextromethorphan substrate): 11.9%
TA1537
  AMES fluctuation test: TA1537: no mutation
CYP2C19
  CYP2C19 inhibition: CYP2C19 (HLM, omeprazole substrate): 49%
A375/TxR xenograft [8]; 10 mg/kg IP
  average tumor weight: 1.13 g
A375/TxR xenograft [8]; 20 mg/kg IP
  average tumor weight: 0.76 g
A375/TxR xenograft [8]
  tumor necrosis (H&E of excised tumors): highly necrotic
CYP1A
  CYP1A inhibition: CYP1A (HLM, phenacetin substrate): 50.9%
A100
  AMES fluctuation test: A100: no mutation

## COc1cc(C(=O)c2cc(F)cc(-c3ccc(C(F)F)cc3)c2)cc(OC)c1OC [Compound 64, (4′-(Difluoromethyl)-5-fluoro-[1,1′-biphenyl]-3-yl)(3,4,5-trimethoxyphenyl)methanone]
[1]; Homo sapiens
  IC50: 60.8 nM

## CC(=O)O[C@H]1C(=O)[C@@]2(C)[C@H]([C@H](OC(=O)c3ccccc3)[C@]3(O)C[C@H](OC(=O)[C@H](O)[C@@H](NC(=O)c4ccccc4)c4ccccc4)C(C)=C1C3(C)C)[C@]1(OC(C)=O)CO[C@@H]1C[C@@H]2O [paclitaxel, reference compound]
[2]
  effect on tubulin polymerization: increased rate of tubulin polymerization
A375/TxR cells [5]
  effect on cell cycle distribution: normal cell cycle progression
A375/TxR xenograft [6]; 10 mg/kg IP, vehicle 83%
  mice that developed liver metastases: 83%
[7]
  histology of major organs (lung, liver, kidney, heart, spleen), H&E: no apparent pathological changes in the major organs
A375/TxR xenograft [8]; 10 mg/kg IP, 3 times/week, 18 days
  increase of tumor volume vs vehicle: approximately 5.3%
A375/TxR xenograft [8]; 10 mg/kg IP
  average tumor weight: 2.1 g
A375/TxR xenograft [8]
  tumor necrosis (H&E of excised tumors): all viable

## (6-(Indolin-6-yl)pyridin-2-yl)(3,4,5-trimethoxyphenyl)methanone [Compound 4b]
[4]; 0.5 mg/mL protein, 10 μM compound, NADPH
  metabolic stability in human liver microsome t1/2: 15 ± 1.2 min
SKBR3
  IC50: 5.5 ± 1.2 nM
MDA-MB-453
  IC50: 5.9 ± 1.4 nM
[1]; average over six cancer cell lines
  IC50: 5.5 nM
RPMI7951
  IC50: 5.9 ± 1.5 nM
M14
  IC50: 5.6 ± 1.4 nM
MDA-MB-231
  IC50: 5.3 ± 1 nM
A375
  IC50: 5 ± 1 nM
[9]
  metabolic stability in mouse liver microsome t1/2: 4.2 ± 0.00 min
